Test results taken from PMC4267758 (Journal of molecular biology, 2014).
“Also recorded” adds a separate entry of the source. Read-outs that look alike come from different tables or passages of the source. Where no end group is shown, it is not given here. The star is where a group is joined. MTSL = methane thiosulphonate spin label, CC1(C)C=C(CS*)C(C)(C)N1[O]

What was measured:
[1] = system: Pyk2-FAT; test: Sedimentation equilibrium AUC; format: binding, human; conditions: AUC-SE; for Kd: two site hetero-association model (A+B+B↔ABB), 1:2 Pyk2-FAT to peptide, 20 mM MES, pH 6.2, 4 °C, Monte Carlo error, 500 iterations, confidence level 0.68
Method in brief: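 Sedimentation equilibrium at 4 °C in 20 mM MES, 50 mM NaCl, pH 6.2. Rotor speeds 18.4, 26.9 and 46k rpm, equilibrium reached at 30, 26 and 18 h. Loading 35–96 μM. Absorbance read at 280 and 230 nm, 0.001 cm radial steps, 20 replicates per point. Global least-squares fit across speeds to the A+B+B↔ABB model.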

[2] = system: Pyk2-FAT; test: Isothermal titration calorimetry; format: binding, human
Method in brief: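 Human Pyk2 FAT domain (residues 871–1005) with an N-terminal His6 tag, expressed in E. coli BL21(DE3) and purified by Ni-affinity then gel filtration. The cell held 10 μM protein in 20 mM MES, pH 6.2. The syringe held chicken paxillin LD-motif peptides (100 μM) or the His-tagged paxillin 133–290 fragment (50 μM). Solutions degassed; 2 μl injections, 120 s apart, at 25°C. Ligand-into-buffer heats subtracted. Fits used one-site or two-site sequential models. Run in duplicate.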

[3] = system: Pyk2-FAT; test: H/D exchange NMR of Pyk2-FAT complexes; set-up: species or system human; conditions: H/D exchange in D2O, fast 15N-HSQC, up to 10 h
Method in brief: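 15N-labelled Pyk2-FAT complexes (400–500 μM, 20 mM MES pH 6.2) were lyophilized and rehydrated in D2O. FAST 1H-15N HSQC spectra were recorded at intervals up to 10 h at 305 K. HSQC spectra in H2O before and after exchange checked structural integrity.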

[4] = system: Pyk2-FAT; test: NMR titration / chemical shift perturbation of 15N-labeled Pyk2-FAT; format: binding, human; conditions: 15N-HSQC/TROSY titration, Pyk2-FAT:ligand 1:0.2 to 1:2, 20 mM MES, pH 6.2, 305K
Method in brief: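 15N-labeled Pyk2-FAT (400–500 μM in 20 mM MES, pH 6.2) titrated at 305 K with chicken LD peptides at protein:peptide ratios of 1:0.2 to 1:2. Peptide stocks were in dialysis buffer, pH readjusted to 6.2. 15N-HSQC spectra recorded at 600/800 MHz. Weighted shift Δav = [(ΔH² + (ΔN/5)²)/2]^1/2. For PRE, MTSL-labeled peptides were added at 1:0.2 and Iox/Ired taken after ascorbate reduction.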

[5] = system: Pyk2-FAT; test: Steady-state 1H-15N heteronuclear NOE; set-up: species or system human; conditions: 600 MHz, 305 K; relative to free Pyk2-FAT, loop regions
Method in brief: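 Steady-state 1H-15N heteronuclear NOE was measured at 600 MHz, 305 K on 15N-labelled Pyk2-FAT, free and bound to LD-motif peptide. Protein was at 400–500 μM in 20 mM MES pH 6.2. NOE values were taken as peak-intensity ratios of 1H-saturated to unsaturated spectra.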

[6] = system: Pyk2-FAT; test: Reverse NMR titration: unlabeled Pyk2-FAT added to 15N-labeled paxillin ligand; format: binding, human; conditions: 1H-15N HSQC/TROSY, ratios up to 1:2, 20 mM MES, pH 6.2
Method in brief: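 Unlabelled Pyk2-FAT was titrated into a 15N-labelled ligand in 20 mM MES pH 6.2, with 15N-1H HSQC spectra at 600/800 MHz and 305 K. Ligands were an expressed chicken paxillin 139–163 peptide or His-tagged chicken paxillin 133–290. […] Ratios were 1:0.2–1:2.0.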

[7] = system: FAK-FAT; conditions: ref [39] (b5), [39], [40]; cited from earlier work
[8] = system: FAT-like domain from G-protein-coupled receptor kinase-interacting protein 1 (GIT1); conditions: ref [41]; cited from earlier work
[9] = system: Pyk2-FAT; test: Co-crystal structure with Pyk2-FAT; format: binding, human; conditions: PDB 4R32, 3.5 Å, one at H1/H4, one at H2/H3
[10] = system: Pyk2-FAT; test: Paramagnetic relaxation enhancement; format: binding, human; conditions: PRE, MTSL-labeled peptide, Pyk2-FAT:peptide 1:0.2, 20 mM MES, pH 6.2
Method in brief: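 Single-cysteine peptide variants in 20 mM phosphate pH 7.2 were reacted with fivefold molar excess MTSL for 8 h at room temperature. They were HPLC-repurified, lyophilized and redissolved in 20 mM MES pH 6.2, then added to uniformly 15N-labelled Pyk2-FAT. The reduced reference used fivefold molar excess ascorbic acid for 1 h. Per-residue Iox/Ired peak-intensity ratios were computed, excluding prolines and overlapped peaks.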

Substance | global free energy difference between first and second sites (ΔGAB and ΔGABB) ([1]; 1:2 stoichiometry, two-site hetero-association model) | Delta G, single site (1:1) ([1]; single site hetero-association model, T = 277.149994K, RT = 0.551kcal/mol) | Delta G, first binding site (1:2) ([1]; two site hetero-association model, first site, T = 277.149994K, RT = 0.551kcal/mol) | Delta G, second binding site (both occupied) ([1]; two site hetero-association model, second site, T = 277.149994K, RT = 0.551kcal/mol) | Kd ([1]; read-out: KAB (first site), 1:2 stoichiometry) | Kd ([1]; read-out: KABB (second site), 1:2 stoichiometry) | relative binding at H1/H4 and H2/H3 sites of Pyk2-FAT ([2]; discussion statement, H1/H4 versus H2/H3) | affinity preference for H2/H3 site over H1/H4 site of Pyk2-FAT ([2]; from ITC and AUC studies) | amide H/D exchange protection of Pyk2-FAT in complex [3] | binding sites / site preference on Pyk2-FAT by NMR [4] | steady-state 1H-15N NOE of Pyk2-FAT amides upon ligand binding [5] | effect of unlabeled Pyk2-FAT on resonances of 15N-labeled ligand [6] | preferred binding site on FAK-FAT [7] | binding site on GIT1 FAT-like domain [8] | peptide molecules bound per Pyk2-FAT in crystal [9] | H2/H3 residues of Pyk2-FAT affected by spin-labeled peptide [10]
LD2: paxillin derived peptide LD2 (chicken paxillin; residues 139–163), chemically synthesized (GSNLSELDRLLLELNAVQHNPPSGF) | -0.76 kcal/mol | -7.61 kcal/mol | -7.45 kcal/mol | -6.69 kcal/mol | 1.32 ± 0.02 µM | 5.3 ± 0.12 µM | binds to both H1/H4 and H2/H3 sites of Pyk2-FAT equally well | 5 fold | residues from H2/H3 and H1/H4 were protected even after 10 hrs | H2/H3 is the stronger binding site | significantly increased relative to free Pyk2-FAT | most of the LD2 resonances were broadened beyond detection | specifically recognizes the H1/H4 site of FAK-FAT; also recorded: preferentially binds to the helices H1 and H4 interface (H1/H4) site | located exclusively at the H1/H4 surface | two LD2 peptides bind to one molecule of Pyk2-FAT | –
LD2MTSL: methane thiosulphonate (MTSL)-derivatized LD2 peptide (GSNLSELDRLLLELNAVC(MTSL)HNPPSGF) | – | – | – | – | – | – | – | – | – | – | – | – | – | – | – | residues from H2/H3 disappeared or showed reduced intensity
